From ChEMBL document CHEMBL1158116, “Prenylated flavonoids from the root bark of Berchemia discolor, a Tanzanian medicinal plant” (2006)
≈ marks a conversion by molar mass, not a printed value. Calls of active or inactive are those of the source. The calls are words filed in the database; no cut-off is given here.

Tests used:
[1] = tested on: LNCaP; experiment: Cytotoxicity against human LNCAP cells; assay type: functional; details: read-out: ED50 (the source's name)
Method in brief: (§1)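 Panel of three human cancer lines (Lu1, LNCaP, MCF-7). Cytotoxicity expressed as ED50 in µg/mL.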

[2] = tested on: MCF7; experiment: Cytotoxicity against human MCF7 cells; assay type: functional; details: read-out: ED50 (the source's name); method in brief: as §1
[3] = tested on: Lu1; experiment: Cytotoxicity against human Lu1 cells; assay type: functional; details: read-out: ED50 (the source's name); method in brief: as §1
[4] = tested on: Lu1; experiment: Inhibition of human Lu1 cells propagated in hollow fibers via subcutaneous site of immunodeficient NCr nu/nu mouse at 10 to 40 mg/kg, ip once daily after 7 days of implantation; assay type: functional, organism-based
Method in brief: (§2)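 In vivo hollow fiber model in immunodeficient mice. Fibers loaded with Lu1, LNCaP or MCF-7 cells were implanted subcutaneously or intraperitoneally. Vehicle or drug was given ip once daily at 10, 20 or 40 mg/kg on days 3-6 after implantation. Mice were sacrificed on day 7, and fibers were retrieved and analysed for growth inhibition versus vehicle.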

[5] = tested on: LNCaP; experiment: Inhibition of human LNCAP cells propagated in hollow fibers via intraperitoneal site of immunodeficient NCr nu/nu mouse at 10 to 40 mg/kg, ip once daily after 7 days of implantation relative to control; assay type: functional; details: dose mg/kg 10-40; method in brief: as §2
[6] = tested on: MCF7; experiment: Inhibition of human MCF7 cells propagated in hollow fibers via subcutaneous site of immunodeficient NCr nu/nu mouse at 10 to 40 mg/kg, ip once daily after 7 days of implantation; assay type: functional, organism-based; method in brief: as §2

SMILES	EC50 [1]	EC50 [2]	EC50 [3]	Activity [4]	inhibition (INH) [5]	Activity [6]
COc1ccc([C@]2(O)COc3c(ccc4c3C=CC(C)(C)O4)C2)c(O)c1	> 5 µg/mL	> 5 µg/mL	> 5 µg/mL			
CC1(C)C=Cc2c(c(O)cc3c2OC[C@@H]2c4cc5c(cc4O[C@H]32)OCO5)O1	> 5 µg/mL	> 5 µg/mL	> 5 µg/mL			
CC1(C)C=Cc2c(cc(O)c3c2OCC(c2cc4c(cc2O)OCO4)C3=O)O1 (racemic) [DISCOLORANONE A]	> 5 µg/mL	> 5 µg/mL	> 5 µg/mL			
CC1(C)C=Cc2c(cc3c(c2O)C(=O)[C@@H](c2cc4c(cc2O)OCO4)CO3)O1 [(3S)-ISODISCOLORANONE A]	> 5 µg/mL	> 5 µg/mL	> 5 µg/mL			
COc1ccc([C@H]2COc3cc4c(c(O)c3C2=O)C=CC(C)(CCC=C(C)C)O4)c(O)c1O (stereo partly drawn) [(3S)-ISODISCOLORANONE B]	> 5 µg/mL	> 5 µg/mL	> 5 µg/mL			
C=C(CO)[C@H]1Cc2c(ccc3c2O[C@@H]2COc4cc(OC)c(OC)cc4[C@@H]2C3=O)O1 [AMORPHIGENIN]	7.9 µg/mL (≈ 19.2 µM)	> 20 µg/mL	4.8 µg/mL (≈ 11.7 µM)			
C=C(CO)[C@H]1Cc2c(ccc3c2O[C@@H]2COc4cc(OC)c(OC)cc4[C@]2(O)C3=O)O1 [DABINOL]	5.4 µg/mL (≈ 12.7 µM)	13.1 µg/mL (≈ 30.7 µM)	3.1 µg/mL (≈ 7.27 µM)			
COc1ccc([C@H]2COc3c4c(cc(O)c3C2=O)OC(C)(CCC=C(C)C)C=C4)c(O)c1O (stereo not given in full) [DISCOLORANONE]	6.4 µg/mL (≈ 14.1 µM)	3.6 µg/mL (≈ 7.96 µM)	9.6 µg/mL (≈ 21.2 µM)			
COc1ccc(C2COc3c(ccc4c3C=CC(C)(CCC=C(C)C)O4)C2)c(O)c1 (stereo not given) [HEMINITIDULAN]	> 5 µg/mL	> 5 µg/mL	> 5 µg/mL			
CC1(C)C=Cc2c(ccc3c2OCC2c4cc5c(cc4OC32)OCO5)O1 (stereo not given) [LEIOCARPIN]	> 5 µg/mL	> 5 µg/mL	> 5 µg/mL			
CC1(C)C=Cc2c(c(O)cc3c2OCC(c2cc4c(cc2O)OCO4)C3)O1 (stereo not given) [LEIOCINOL]	> 5 µg/mL	> 5 µg/mL	> 5 µg/mL			
CC1(C)C=Cc2c(ccc3c2OCC(c2cc4c(cc2O)OCO4)C3)O1 (stereo not given) [LEIOCIN]	> 5 µg/mL	> 5 µg/mL	> 5 µg/mL			
CC(C)=CCCC1(C)C=Cc2c(ccc3c2OCC(c2cc4c(cc2O)OCO4)C3)O1 (stereo not given) [NITIDULAN]	> 5 µg/mL	> 5 µg/mL	> 5 µg/mL			
COc1ccc([C@H]2COc3c(ccc4c3C=CC(C)(CCC=C(C)C)O4)C2)c(O)c1O (stereo not given in full) [NITIDULIN]	4.1 µg/mL (≈ 9.7 µM)	3.5 µg/mL (≈ 8.28 µM)	4.2 µg/mL (≈ 9.94 µM)	inactive	49%	inactive
